Results from ChEMBL document CHEMBL4396927, “Fluorescent Imidazo[1,5-a]pyridinium Salt for a Potential Cancer Therapy Agent” (ACS Med Chem Lett, 2019).
Activity calls are given as the source filed them. The calls are words filed in the database; no cut-off is given here.

Legend:
[1] = Drug distribution in human HeLa cells cytoplasm assessed as increase in super oxide anion level at 2.5 x 10^-4 mol/L preincubated for 24 hrs followed by irradiation with 365 nm UVA-LED light measured at 5 mins interval for 30 mins by MitoROS stress marker based laser confocal microscopic analysis; format: ADME, subcellular; details: 0.5 h, 250 µM
Procedure, shortened: (§1)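 Live HeLa cells, with or without the salt, were loaded with OxiORANGE (hydroxyl radical) or MitoROS 580 (superoxide) and imaged during UV irradiation for 30 min. Blue fluorescence was taken through a DAPI filter and red through a TRITC filter. Intensities were quantified at endosomal positions, in cytoplasm and for the red probe.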

[2] = Drug distribution in human HeLa cell cytoplasm assessed as increase in hydroxyl radical at 2.5 x 10^-4 mol/L preincubated for 24 hrs followed by irradiation with 365 nm UVA-LED light measured at 5 mins interval for 30 mins by OxiORANGE stress marker based laser confocal microscopic analysis; format: ADME, subcellular; details: 0.5 h, 250 µM; procedure, shortened: as §1
[3] = test system: Enterobacteria phage phiX174; assay: Induction of DNA cleavage in supercoiled phiX174 RF I DNA assessed as formation of nicked circular DNA in presence of UVA-LED irradiation with 365 nm light after 10 mins by RE-DYE based agarose gel electrophoresis method
Procedure, shortened: (§2)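 Supercoiled ΦX174 RF I DNA in TE, with the salt in H2O, was irradiated with UVA-LED for 1, 10, 30, 60 or 180 min. A DNA-only irradiated control was included. Scavenger runs added 1.0 × 10–3 mol L–1 NaN3, KI, DMSO or t-BuOH with 60 min irradiation. Samples were resolved on 0.9% agarose in TAE (40 mmol L–1 Tris-acetate, 1 mmol L–1 EDTA, pH 8.0), and supercoiled (Form I) versus nicked circular (Form II) bands were scored.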

[4] = test system: Enterobacteria phage phiX174; assay: Induction of DNA cleavage in supercoiled phiX174 RF I DNA assessed as cleavage of supercoiled DNA in presence of UVA-LED irradiation with 365 nm light after 60 mins by RE-DYE based agarose gel electrophoresis method relative to control; procedure, shortened: as §2
[5] = test system: Enterobacteria phage phiX174; assay: Induction of DNA cleavage in supercoiled phiX174 RF I DNA assessed as DNA photo cleavage irradiated with 365 nm UVA-LED light in presence of NaN3 measured up to 60 mins by RE-DYE based agarose gel electrophoresis method; procedure, shortened: as §2
[6] = test system: Enterobacteria phage phiX174; assay: Induction of DNA cleavage in supercoiled phiX174 RF I DNA assessed as DNA photo cleavage irradiated with 365 nm UVA-LED light in presence of KI measured up to 60 mins by RE-DYE based agarose gel electrophoresis method; procedure, shortened: as §2
[7] = test system: Enterobacteria phage phiX174; assay: Induction of DNA cleavage in supercoiled phiX174 RF I DNA assessed as DNA photo cleavage irradiated with 365 nm UVA-LED light in presence of DMSO measured up to 60 mins by RE-DYE based agarose gel electrophoresis method; procedure, shortened: as §2
[8] = test system: Enterobacteria phage phiX174; assay: Induction of DNA cleavage in supercoiled phiX174 RF I DNA assessed as DNA photo cleavage irradiated with 365 nm UVA-LED light in presence of t-BuOH measured up to 60 mins by RE-DYE based agarose gel electrophoresis method; procedure, shortened: as §2
[9] = test system: Enterobacteria phage phiX174; assay: Induction of DNA cleavage in supercoiled phiX174 RF I DNA assessed as formation of nicked circular DNA irradiated with 365 nm UVA-LED light under N2 condition measured up to 60 mins by RE-DYE based agarose gel electrophoresis method
[10] = test system: HeLa; assay: Antiproliferative against human HeLa cells assessed as reduction in cell viability at 2.5 x 10^-4 mol/L after 24 hrs by CCK-8 assay; format: functional, cell-based
Procedure, shortened: (§3)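 HeLa viability was read by CCK-8 after 1 h (acute) or 24 h (subacute) incubation with a concentration series of the salt. The top concentration was 2.5 × 10–4 mol L–1, limited by water solubility. IC50 was estimated, not determined.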

[11] = test system: HeLa; assay: Antiproliferative against human HeLa cells assessed as reduction in cell viability at 0.08 x 10^-4 mol/L to 1.25 x 10^-4 mol/L after 24 hrs by CCK-8 assay; format: functional, cell-based; procedure, shortened: as §3
[12] = Drug localization in endosomes of human HeLa cells assessed as co-localization of compound with endosome at 2.5 x 10^-4 mol/L after 24 hrs in presence of endocytosis marker Alexa Fluor 594-conjugated dextran by fluorescence based inverted microscopic analysis; format: ADME, subcellular; details: 250 µM
Procedure, shortened: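 HeLa cells were co-incubated with the salt and an endocytosis marker at 37 °C, 5% CO2, for 24 h. Imaging used bright field, cyan fluorescence through a WU filter and red marker fluorescence through a WIY filter, and the images were merged to assess colocalization.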

[13] = test system: HeLa; assay: Photocytotoxicity against human HeLa cells assessed as reduction in cell viability at 2.5 x 10^-4 mol/L preincubated for 24 hrs followed by irradiation with 365 nm UVA-LED light after 10 mins by CCK-8 assay; format: functional, cell-based
Procedure, shortened: (§4)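 Salt-stained HeLa cells were irradiated with UVA-LED for 10, 30 or 60 min. Viability was read immediately after irradiation, or after a further 24 h at 37 °C in the dark. Irradiated cells without salt served as control.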

[14] = test system: HeLa; assay: Photocytotoxicity against human HeLa cells assessed as reduction in cell viability at 2.5 x 10^-4 mol/L preincubated for 24 hrs followed by irradiation with 365 nm UVA-LED light after 30 mins by CCK-8 assay; format: functional, cell-based; procedure, shortened: as §4
[15] = test system: HeLa; assay: Photocytotoxicity against human HeLa cells assessed as reduction in cell viability at 2.5 x 10^-4 mol/L preincubated for 24 hrs followed by irradiation with 365 nm UVA-LED light after 60 mins by CCK-8 assay; format: functional, cell-based; procedure, shortened: as §4
[16] = test system: HeLa; assay: Photocytotoxicity against human HeLa cells assessed as reduction in cell viability at 2.5 x 10^-4 mol/L preincubated for 24 hrs followed by irradiation with 365 nm UVA-LED light for 60 mins and measured after 24 hrs by CCK-8 assay; format: functional, cell-based; procedure, shortened: as §4
[17] = test system: HeLa; assay: Antiproliferative activity against human HeLa cells assessed as reduction in cell viability by measuring mitochondrial damage at 2.5 x 10^-4 mol/L preincubated for 24 hrs followed by irradiation with 365 nm UVA-LED light after 30 mins by inverted microscopic analysis; format: functional, cell-based
[18] = test system: HeLa; assay: Induction of mitochondrial depolarization in human HeLa cells assessed at 2.5 x 10^-4 mol/L preincubated for 24 hrs followed by irradiation with 365 nm UVA-LED for 30 mins by JC-1 staining based inverted microscopic analysis; format: functional, cell-based
Procedure, shortened: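 Mitochondrial membrane potential was assessed by JC-1 in HeLa cells with or without the salt after UVA-LED irradiation for 0, 30 or 60 min. FCCP served as the depolarization positive control. Imaging used WIY and WU filters plus bright field.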

[19] = test system: HeLa; assay: Induction of mitochondrial depolarization in human HeLa cells assessed at 2.5 x 10^-4 mol/L preincubated for 24 hrs followed by irradiation with 365 nm UVA-LED for 30 mins under hypoxic conditions by JC-1 staining based inverted microscopic analysis; format: functional, cell-based
Procedure, shortened: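 The JC-1 mitochondrial membrane potential assay was run on salt-stained HeLa cells under UVA-LED irradiation in hypoxic conditions.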

[20] = test system: HeLa; assay: Antiproliferative against human HeLa cells assessed as reduction in cell viability after 24 hrs by CCK-8 assay; format: functional, cell-based; procedure, shortened: as §3
[21] = Drug localization in human HeLa cells mitochondria at 2.5 x 10^-4 mol/L incubated for 24 hrs by Mitotracker Red staining based inverted microscopic analysis; format: ADME; details: 250 µM
Procedure, shortened: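 HeLa cells were stained with the salt and a mitochondrial marker, either without UVA-LED or with marker incubation after 30 min of UVA-LED irradiation. Overlap of cyan and red fluorescence was assessed.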

[22] = Drug distribution in human HeLa cells cytoplasm assessed as decrease in dot shaped cyan signals at 2.5 x 10^-4 mol/L after 24 hrs in presence of endocytosis marker Alexa Fluor 594-conjugated dextran followed by irradiation with 365 nm UVA-LED for 10 to 30 mins by fluorescence based inverted microscopic analysis; details: 250 µM

Structure (SMILES): C[n+]1c(-c2ccccc2)c2ccccn2c1-c1n2ccccc2c(-c2ccccc2)[n+]1C.[I-].[I-]
- Drug uptake [1]: Active
- Drug uptake [2]: Active
- Activity [3]: Active
- Activity [4]: 100%
- Activity [5]: Active
- Activity [6]: Active
- Activity [7]: Active
- Activity [8]: Active
- Activity [9]: Active
- Activity [10]: Active
- Activity [11]: inactive
- Drug uptake [12]: Active
- Activity [13]: inactive
- Activity [14]: Active
- Activity [15]: Active
- Activity [16]: Active
- Activity [17]: Active
- Activity [18]: Active
- Activity [19]: inactive
- IC50 [20]: Nd(Insoluble)
- Drug uptake [21]: Not Active
- Drug uptake [22]: Active
